In PMC7814465 (Cell reports, 2020):

Assays:
Imp7 = assay: Pull-down from HeLa cytosol, Imp7; assay type: binding; details: biotinylated peptide, western blot
In short: (§1)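 Biotin-DPR bait (5 μg per 10 μl beads) immobilised overnight with 2 mg/ml ovalbumin. Prey bound in B-buffer with 2 mg/ml BSA, washed without BSA, eluted in 2× SDS loading buffer. Two independent replicates.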

Impβ = assay: Pull-down from HeLa cytosol, Impβ; assay type: binding; details: biotinylated peptide, western blot
In short: as §1

Impα3 = assay: Pull-down from HeLa cytosol, Impα3; assay type: binding; details: biotinylated peptide, western blot
In short: as §1

[1] = system: Impβ (His-S-Impβ, in the absence of Impα); assay: Sedimentation assay, Impβ alone; assay type: biochemical
In short: (§2)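 Protein was 1 µM purified NTR alone, or 500 nM Impα with 500 nM Impβ. Samples were centrifuged 15 min at 21,000 g, 4°C. Equal volumes of supernatant and pellet were analysed by SDS-PAGE with Sypro-Ruby stain or western blot.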

CRM1 = assay: Sedimentation assay, CRM1; assay type: biochemical
In short: as §2

TNPO1 (His-TNPO1) = assay: SDD-AGE oligomer formation, TNPO1; assay type: biochemical; details: 10-fold molar excess: 2 μM importin, 20 μM TMR-DPR, pH 7.5, 200 mM NaCl, 1 h RT
Impα3 (His-Impα3) = assay: SDD-AGE oligomer formation, Impα3; assay type: biochemical, rat; details: 10-fold molar excess: 2 μM importin, 20 μM TMR-DPR, pH 7.5, 200 mM NaCl, 1 h RT
[2] = system: TDP-43 (TDP-43-Tev-MBP/MBP-Tev-TDP-43-GFP); assay: TDP-43 condensate formation with DPRs, microscopy; assay type: biochemical; details: TMR-labeled DPR, equimolar (1x) or two-fold (2x), 2 μM TDP-43/TDP-43-GFP, Tev cleavage, 200 mM NaCl, pH 7.5
In short: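 Size-exclusion-purified TDP-43-MBP-His (2 μM) was mixed with substoichiometric MBP-TDP-43-GFP-His (1:4–1:5). Condensates were imaged by laser scanning confocal microscopy.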

GAPDH in HeLa cytosol = assay: Sedimentation assay from HeLa cytosol, GAPDH; assay type: biochemical; details: highest GR/PR concentrations
Impb = details: FRET sensors and bead Halo assays; ref Hayes et al., 2019; cited from earlier work
[3] = system: shuttling reporter (NLS and nuclear export signal); details: HeLa cells incubated with peptides; ref Shi et al., 2017; cited from earlier work
[4] = system: GR- or PR-induced TDP-43 condensates; assay: Suppression of GR- or PR-induced TDP-43 condensates by NTRs; assay type: biochemical; details: equimolar NTR; TMR-GR25 or TMR-PR25; Tev cleavage
In short: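 SEC-purified TDP-43-MBP-His (2 μM) was mixed with MBP-TDP-43-GFP-His at 1:4–1:5, together with equimolar TMR-labelled DPR, with or without NTRs. Mixing preceded cleavage with 100 μg/ml His-Tev in 50 mM Tris pH 7.5, 200 mM NaCl, 2 mM DTT. Condensates were imaged by laser scanning confocal microscopy.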

TDP-43 condensates = assay: Suppression of phase separation of TDP-43 alone by NTRs; assay type: biochemical; details: equimolar NTR, 5 μM TDP-43, Tev cleavage
In short: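 TDP-43-MBP-His (Ni-NTA then amylose purified) and TNPO1 were buffer-exchanged into 20 mM HEPES-NaOH pH 7.4, 150 mM NaCl, 1 mM DTT. TDP-43 at 5 μM, with or without 5 μM TNPO1, was started with 1 μg/ml Tev protease. Absorbance at 395 nm was read over 16 h and normalised to TDP-43 + Tev alone.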

TDP-43 [5] = assay: Sedimentation of TDP-43 with GST-GR25 and NTRs; assay type: biochemical; details: GST-GR25, NTR added prior to Tev cleavage; three independent experiments
In short: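 1 µM TDP-43-MBP-His was Tev-cleaved (20 µg/ml His-Tev, 60 min, 30°C) with or without equimolar GST-tagged DPR and/or NTRs, then spun 15 min at 21,000 g, 4°C. Equal supernatant and pellet volumes were analysed by SDS-PAGE with Sypro-Ruby or western blot. Percentage of soluble cleaved TDP-43 is the mean ± SEM of three experiments, compared by one-way ANOVA with Dunnett's test.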

GST-GR25 / TDP-43 = assay: Sedimentation of GST-GR25 with TDP-43 and NTRs; assay type: biochemical; details: equimolar NTR; three independent experiments
In short: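 1 µM TDP-43-MBP-His was Tev-cleaved (20 µg/ml His-Tev, 60 min, 30°C) with or without equimolar GST-tagged DPR and/or NTRs. Samples were centrifuged 15 min at 21,000 g, 4°C. Equal volumes of supernatant and pellet were analysed by anti-GST western blot.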

TDP-43 [6] = assay: TDP-43 turbidity assay; assay type: biochemical; details: n = 3
In short: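 TDP-43-MBP-His (Ni-NTA then amylose purified) and TNPO1 were buffer-exchanged into 20 mM HEPES-NaOH pH 7.4, 150 mM NaCl, 1 mM DTT. TDP-43 at 5 µM final was combined with 2 µM DPR peptide (PBS control), 5 µM TNPO1, or both. Phase separation was started with 1 µg/ml Tev protease, and absorbance at 395 nm was followed over 16 h. Values were normalized to TDP-43 plus Tev alone.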

TDP-43 in HeLa cytosol = assay: Suppression by NTRs of GR-induced precipitation of cytosolic TDP-43; assay type: biochemical; details: equimolar NTR, three independent experiments
In short: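 Cytosol came from digitonin-permeabilised HeLa cells, cleared at 21,000 g. TMR-DPRs were added and the mix held 15 min at 4°C, then spun at 21,000 g for 15 min. Equal volumes of pellet and supernatant were analysed by western blot.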

[7] = 10-fold molar excess of TMR-labeled DPR, n = 3
[8] = extremely high concentrations (up to 40x)

Row | Molecule | binding in pull-down (Imp7) | binding in pull-down (Impβ) | binding in pull-down (Impα3) | solubility of Impβ [1, 7] | precipitation of Impβ, titration [1, 8] | solubility of CRM1 (CRM1; [7]) | precipitation of CRM1, titration (CRM1; [8]) | oligomer formation of TNPO1 (SDS-resistant) (TNPO1 (His-TNPO1)) | oligomer formation of Impα3 (SDS-resistant) (Impα3 (His-Impα3)) | TDP-43 condensate formation [2] | precipitation of GAPDH from HeLa cytosol (GAPDH in HeLa cytosol) | direct binding to Impb in vitro (Impb) | import of shuttling reporter [3] | suppression of GR- or PR-induced TDP-43 condensates [4] | suppression of phase separation of TDP-43 alone (TDP-43 condensates) | reversal of poly-GR-enhanced sedimentation of TDP-43 (TDP-43 [5]) | rescue of GST-GR25 solubility in presence of TDP-43 (GST-GR25 / TDP-43) | effect on GR-mediated promotion of TDP-43 turbidity (TDP-43 [6]; 5 μM TNPO1, 2 μM GR20, 5 μM TDP-43, 395 nm, 16 h) | effect on TDP-43 turbidity increase in absence of GR (TDP-43 [6]; 5 μM TNPO1, 5 μM TDP-43, Tev cleavage, 395 nm) | suppression of GR-induced precipitation of cytosolic TDP-43 (TDP-43 in HeLa cytosol)
1 | poly-PR: arginine-rich dipeptide repeat protein species; in the experiments mostly PR25 | bound equally to both poly-GR and poly-PR | bound equally to both poly-GR and poly-PR | bound equally to both poly-GR and poly-PR | remained mainly soluble | only partial or no precipitation | remained mainly soluble | only partial or no precipitation | SDS-resis-tant oligomers | SDS-resis-tant oligomers | formation of condensates | not precipitated | direct binding | reduced import |  |  |  |  |  |  | 
2 | TNPO1: nuclear import receptor, recombinant (protein, left off: His6, N-terminal, kept) MVWDRQTKMEYEWKPDEQGLQQILQLLKESQSPDTTIQRTVQQKLEQLNQYPDFNNYLIFVLTKLKSEDEPTRSLSGLILKNNVKAHFQNFPNGVTDFIKSECLNNIGDSSPLIRATVGILITTIASKGELQNWPDLLPKLCSLLDSEDYNTCEGAFGALQKICEDSAEILDSDVLDRPLNIMIPKFLQFFKHSSPKIRSHAVACVNQFIISRTQALMLHIDSFIENLFALAGDEEPEVRKNVCRALVMLLEVRMDRLLPHMHNIVEYMLQRTQDQDENVALEACEFWLTLAEQPICKDVLVRHLPKLIPVLVNGMKYSDIDIILLKGDVEEDETIPDSEQDIRPRFHRSRTVAQQHDEDGIEEEDDDDDEIDDDDTISDWNLRKCSAAALDVLANVYRDELLPHILPLLKELLFHHEWVVKESGILVLGAIAEGCMQGMIPYLPELIPHLIQCLSDKKALVRSITCWTLSRYAHWVVSQPPDTYLKPLMTELLKRILDSNKRVQEAACSAFATLEEEACTELVPYLAYILDTLVFAFSKYQHKNLLILYDAIGTLADSVGHHLNKPEYIQMLMPPLIQKWNMLKDEDKDLFPLLECLSSVATALQSGFLPYCEPVYQRCVNLVQKTLAQAMLNNAQPDQYEAPDKDFMIVALDLLSGLAEGLGGNIEQLVARSNILTLMYQCMQDKMPEVRQSSFALLGDLTKACFQHVKPCIADFMPILGTNLNPEFISVCNNATWAIGEISIQMGIEMQPYIPMVLHQLVEIINRPNTPKTLLENTAITIGRLGYVCPQEVAPMLQQFIRPWCTSLRNIRDNEEKDSAFRGICTMISVNPSGVIQDFIFFCDAVASWINPKDDLRDMFCKILHGFKNQVGDENWRRFSDQFPLPLKERLAAFYGV |  |  |  |  |  |  |  |  |  |  |  |  |  | suppress the GR- or PR-induced formation of TDP-43 condensates | unable to abolish condensate formation of TDP-43 | efficiently reverted | completely rescued | effectively suppressed | did not affect | efficiently suppressed GR-induced precipitation of cytosolic TDP-43
